In ChEMBL document CHEMBL5303300, “EUbOPEN Chemogenomics Library - Multiplex” (2023):
Several values for one entry are separate records, joined by “and”; a condition that tells them apart may be missing. Equal values may be shown once.

Legend:
[1] = test system: HEK-293T; assay: Multiplex assay against HEK293T; assay type: toxicity, cell-based; conditions: human, number of replicates 2
Procedure, shortened: (§1)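 Live cells were stained at seeding with Hoechst33342, BioTracker Green Microtubule Cytoskeleton Dye, MitoTracker Red and Annexin V Alexa Fluor 680, then imaged on a CQ1 microscope at 37°C and 5% CO2 after compound addition. CellPathfinder machine-learning gating split cells into Hoechst high-intensity objects or normal cells. Normal cells were split into healthy, pyknosed or fragmented nuclei, and pyknosed cells into mitotic or apoptotic. Tubulin, mitochondrial-mass and membrane-permeability phenotypes are per cents of healthy-nucleus cells.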

[2] = test system: Fibroblast; assay: Multiplex assay against human fibroblast; assay type: toxicity, cell-based; conditions: number of replicates 2; procedure, shortened: as §1
[3] = 24 h, 10 µM, compound concentration 10 uM
[4] = 48 h, 1 µM, compound concentration 1 uM
[5] = 48 h, 10 µM, compound concentration 10 uM
[6] = 12 h, 1 µM, compound concentration 1 uM
[7] = 12 h, 10 µM, compound concentration 10 uM
[8] = 24 h, 1 µM, compound concentration 1 uM

SMILES: Cc1onc(-c2ccccc2Cl)c1C(=O)N(C)c1ccc(Cl)cc1
- Population Mitotic Cells (%) [1, 3]: 63% and 76%
- Population Normal (%) [1, 3]: 94% and 91%
- Population Pyknosed Nuclei (%) [1, 3]: 9% and 7%
- Population Tubulin-Different-Phenotype (%) [1, 3]: 51% and 30%
- Total Cell Count [1, 3]: 757 and 965
- Population Apoptotic (%) [1, 4]: 12% and 17%
- Population Fragmented Nuclei (%) [1, 4]: 11% and 9%
- Population Healthy Nuclei (%) [1, 4]: 84% and 87%
- Population Hoechst High Intensity Objects (%) [1, 4]: 8%
- Population Membrane Permeable-Phenotype (%) [1, 4]: 4%
- Population Mitochondria Different-Phenotype (%) [1, 4]: 1% and 0%
- Population Mitotic Cells (%) [1, 4]: 87% and 82%
- Population Normal (%) [1, 4]: 91%
- Population Pyknosed Nuclei (%) [1, 4]: 3% and 2%
- Population Tubulin-Different-Phenotype (%) [1, 4]: 8% and 11%
- Total Cell Count [1, 4]: 2361 and 2103
- Population Apoptotic (%) [1, 5]: 25% and 17%
- Population Fragmented Nuclei (%) [1, 5]: 11% and 14%
- Population Healthy Nuclei (%) [1, 5]: 84% and 82%
- Population Hoechst High Intensity Objects (%) [1, 5]: 8%
- Population Membrane Permeable-Phenotype (%) [1, 5]: 6%
- Population Mitochondria Different-Phenotype (%) [1, 5]: 2% and 0%
- Population Mitotic Cells (%) [1, 5]: 75% and 82%
- Population Normal (%) [1, 5]: 91%
- Population Pyknosed Nuclei (%) [1, 5]: 4% and 2%
- Population Tubulin-Different-Phenotype (%) [1, 5]: 33% and 16%
- Total Cell Count [1, 5]: 1552 and 2354
- Population Apoptotic (%) [2, 6]: 35%
- Population Fragmented Nuclei (%) [2, 6]: 11% and 12%
- Population Healthy Nuclei (%) [2, 6]: 66% and 69%
- Population Hoechst High Intensity Objects (%) [2, 6]: 0%
- Population Membrane Permeable-Phenotype (%) [2, 6]: 6% and 8%
- Population Mitochondria Different-Phenotype (%) [2, 6]: 0%
- Population Mitotic Cells (%) [2, 6]: 64%
- Population Normal (%) [2, 6]: 100%
- Population Pyknosed Nuclei (%) [2, 6]: 22% and 18%
- Population Tubulin-Different-Phenotype (%) [2, 6]: 16% and 12%
- Total Cell Count [2, 6]: 167 and 197
- Population Apoptotic (%) [2, 7]: 36% and 47%
- Population Fragmented Nuclei (%) [2, 7]: 8%
- Population Healthy Nuclei (%) [2, 7]: 67% and 72%
- Population Hoechst High Intensity Objects (%) [2, 7]: 0%
- Population Membrane Permeable-Phenotype (%) [2, 7]: 8% and 11%
- Population Mitochondria Different-Phenotype (%) [2, 7]: 2%
- Population Mitotic Cells (%) [2, 7]: 63% and 52%
- Population Normal (%) [2, 7]: 100%
- Population Pyknosed Nuclei (%) [2, 7]: 24% and 18%
- Population Tubulin-Different-Phenotype (%) [2, 7]: 18% and 15%
- Total Cell Count [2, 7]: 185 and 192
- Population Apoptotic (%) [2, 8]: 44% and 31%
- Population Fragmented Nuclei (%) [2, 8]: 8% and 13%
- Population Healthy Nuclei (%) [2, 8]: 66% and 64%
- Population Hoechst High Intensity Objects (%) [2, 8]: 0%
- Population Membrane Permeable-Phenotype (%) [2, 8]: 7% and 6%
- Population Mitochondria Different-Phenotype (%) [2, 8]: 0%
- Population Mitotic Cells (%) [2, 8]: 55% and 68%
- Population Normal (%) [2, 8]: 100%
- Population Pyknosed Nuclei (%) [2, 8]: 24% and 22%
- Population Tubulin-Different-Phenotype (%) [2, 8]: 13% and 9%
- Total Cell Count [2, 8]: 157 and 204
- Population Apoptotic (%) [2, 3]: 56% and 57%
- Population Fragmented Nuclei (%) [2, 3]: 5% and 8%
- Population Healthy Nuclei (%) [2, 3]: 72% and 74%
- Population Hoechst High Intensity Objects (%) [2, 3]: 0%
- Population Membrane Permeable-Phenotype (%) [2, 3]: 5% and 8%
- Population Mitochondria Different-Phenotype (%) [2, 3]: 4% and 0%
- Population Mitotic Cells (%) [2, 3]: 43% and 42%
- Population Normal (%) [2, 3]: 100% and 99%
- Population Pyknosed Nuclei (%) [2, 3]: 22% and 17%
- Population Tubulin-Different-Phenotype (%) [2, 3]: 15% and 11%
- Total Cell Count [2, 3]: 166 and 203
- Population Apoptotic (%) [2, 4]: 42% and 56%
- Population Fragmented Nuclei (%) [2, 4]: 8% and 14%
- Population Healthy Nuclei (%) [2, 4]: 72% and 68%
- Population Hoechst High Intensity Objects (%) [2, 4]: 0%
- Population Membrane Permeable-Phenotype (%) [2, 4]: 2% and 3%
- Population Mitochondria Different-Phenotype (%) [2, 4]: 0%
- Population Mitotic Cells (%) [2, 4]: 57% and 43%
- Population Normal (%) [2, 4]: 100%
- Population Pyknosed Nuclei (%) [2, 4]: 18% and 17%
- Population Tubulin-Different-Phenotype (%) [2, 4]: 9% and 4%
- Total Cell Count [2, 4]: 148 and 214
- Population Apoptotic (%) [2, 5]: 65% and 54%
- Population Healthy Nuclei (%) [2, 5]: 77% and 74%
- Population Hoechst High Intensity Objects (%) [2, 5]: 0%
- Population Membrane Permeable-Phenotype (%) [2, 5]: 7% and 4%
- Population Mitochondria Different-Phenotype (%) [2, 5]: 1% and 0%
- Population Mitotic Cells (%) [2, 5]: 34% and 45%
- Population Normal (%) [2, 5]: 100%
- Population Pyknosed Nuclei (%) [2, 5]: 18% and 9%
- Population Tubulin-Different-Phenotype (%) [2, 5]: 11% and 8%
- Total Cell Count [2, 5]: 157 and 221
